Calls of active or inactive are those of the source. The rule behind the calls is not given here.
Assays:
[1] = Drug metabolism in mouse liver microsomes assessed as retention time of hydroxylated metabolite at 20 uM at pH 7.4 incubated for 15 mins by UPLC/MS analysis in presence of NADPH; format: ADME; details: pH 7.4, 0.25 h
Method in brief: (§1)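 Compound (20 µM) incubated with mouse liver microsomes (0.2 mg/ml) in 100 mM potassium phosphate, pH 7.4, 37 °C. Reaction started with NADPH-regenerating system; blank without NADPH run in parallel. Sampling at 5, 15, 30 and 60 min (some to 120 min), in duplicate. Levallorphan internal standard; UPLC/MS quantitation. t1/2 from ln % remaining vs time.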

[2] = biological target: T1, D(2) dopamine receptor (Homo sapiens, UniProt P14416); assay: Displacement of [3H]-Raclopride from human dopamine D2L receptor expressed in HEK293 cells incubated for 1 hr; format: cell-based
Method in brief: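 Membranes from HEK293 cells stably expressing human D2L receptor, with [3H]-raclopride (74.4 Ci/mmol). Buffer: Tris-HCl, EDTA, MgCl2, 120 mM NaCl, 5 mM KCl, 1.5 mM CaCl2, ascorbate. Incubation 1 h at 37 °C, then filtration. Non-specific binding defined with (+)butaclamol. Triplicates at 7–8 concentrations (10^-11 to 10^-4 M). Ki by Cheng–Prusoff.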

[3] = biological target: 5-hydroxytryptamine receptor 7 (Homo sapiens, UniProt P34969); assay: Antagonist activity at human 5-HT7B receptor expressed in HEK293 cells assessed as inhibition of 5-carboxamidotryptamine-induced cAMP production; format: functional, cell-based
Method in brief: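 HEK293 cells stably expressing human 5-HT7b receptor. Compound's ability to inhibit cAMP production induced by 10 nM 5-CT was measured in triplicate at 8 concentrations (10^-11 to 10^-4 M). Kb = IC50/(1 + A/EC50), where A is agonist concentration.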

[4] = Metabolic stability in mouse liver microsomes assessed as retention time of compound at 20 uM at pH 7.4 incubated for 15 mins by UPLC/MS analysis in presence of NADPH; format: ADME; details: pH 7.4, 0.25 h; method in brief: as §1
[5] = biological target: Sodium-dependent serotonin transporter (Rattus norvegicus) (UniProt P31652); assay: Displacement of [3H]-citalopram from rat cerebral cortex SERT at 1 uM; format: tissue-based
[6] = biological target: T2, 5-hydroxytryptamine receptor 2C (Homo sapiens) (UniProt P28335); assay: Displacement of [3H]-mesulergine from human recombinant serotonin 5-HT2C receptor expressed in HEK293 cells at 1 uM incubated for 120 mins by scintillation counting method; format: cell-based
T2 sequence (whole entry): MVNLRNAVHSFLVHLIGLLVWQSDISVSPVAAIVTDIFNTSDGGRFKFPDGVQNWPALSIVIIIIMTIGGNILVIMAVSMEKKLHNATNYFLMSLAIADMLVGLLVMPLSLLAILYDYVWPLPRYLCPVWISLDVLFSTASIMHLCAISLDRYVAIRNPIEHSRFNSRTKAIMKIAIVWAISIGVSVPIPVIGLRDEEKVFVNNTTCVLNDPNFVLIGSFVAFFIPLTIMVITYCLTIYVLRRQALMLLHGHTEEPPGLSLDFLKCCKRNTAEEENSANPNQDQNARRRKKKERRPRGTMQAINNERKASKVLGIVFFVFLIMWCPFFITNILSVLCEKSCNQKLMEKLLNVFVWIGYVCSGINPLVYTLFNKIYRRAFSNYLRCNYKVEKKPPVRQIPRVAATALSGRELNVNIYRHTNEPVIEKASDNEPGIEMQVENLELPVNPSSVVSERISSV

[7] = biological target: T3, Muscarinic acetylcholine receptor M1 (Homo sapiens) (UniProt P11229); assay: Displacement of [3H]-pirenzepine from human recombinant muscarinic M1 receptor expressed in CHO cells at 1 uM after 60 mins by Scintillation counting method; format: cell-based
T3 sequence (whole entry): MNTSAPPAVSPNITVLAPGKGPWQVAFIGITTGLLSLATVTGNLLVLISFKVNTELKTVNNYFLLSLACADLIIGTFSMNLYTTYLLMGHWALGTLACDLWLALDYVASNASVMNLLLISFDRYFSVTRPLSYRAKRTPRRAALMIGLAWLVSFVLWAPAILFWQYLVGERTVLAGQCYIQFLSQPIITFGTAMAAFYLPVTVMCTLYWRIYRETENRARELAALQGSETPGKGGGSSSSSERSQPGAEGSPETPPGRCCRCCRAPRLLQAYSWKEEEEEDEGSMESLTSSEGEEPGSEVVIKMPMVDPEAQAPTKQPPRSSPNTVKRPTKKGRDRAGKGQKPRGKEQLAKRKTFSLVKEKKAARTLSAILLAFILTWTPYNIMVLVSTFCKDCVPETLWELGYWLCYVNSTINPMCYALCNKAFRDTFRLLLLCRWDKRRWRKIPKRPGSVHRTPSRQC

[8] = biological target: Histamine H1 receptor (Homo sapiens) (UniProt P35367); assay: Displacement of [3H]-pyrilamine from human recombinant histamine H1 receptor expressed in HEK293 cells at 1 uM after 60 mins by Scintillation counting method; format: cell-based
[9] = system: Mus musculus; assay: Antidepressant-like activity in ip dosed Swiss albino mouse assessed as reduction in immobility time dosed 60 mins before test measured after 6 mins by forced swim test; format: functional; details: read-out: MED
Method in brief: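 Male Swiss albino mice (22–26 g), 7–12 per dose. Compounds dissolved in distilled water and given ip 60 min before test. Each mouse placed for 6 min in a glass cylinder with 10 cm of water at 23–25 °C. Immobility (floating with minimal movement) scored over the last 4 min by a blinded observer. One-way ANOVA with Bonferroni.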

[10] = system: Rattus norvegicus; assay: Effect on exploratory activity in PCP-treated Sprague-Dawley rat at 1 mg/kg, ip dosed 1 hr and 15 mins before familiarization phase by novel object recognition test; format: functional, organism-based
Method in brief: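 Male Sprague–Dawley rats (~250 g), 7–12 per group, PCP-induced deficit model. Compounds ip 1 h and 15 min before T1. Day 1: 5-min arena habituation. Day 2: two 3-min trials 1 h apart, with two identical objects, then one replaced by a novel object. Exploration and distance video-tracked; discrimination index computed; ANOVA with Newman–Keuls.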

[11] = biological target: T1, D(2) dopamine receptor; assay: Antagonist activity at human dopamine D2L receptor expressed in HEK293 cells assessed as inhibition of dopamine-induced cAMP level at 1 uM; format: functional, cell-based
Method in brief: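 Cellular functional cAMP antagonist assay in HEK293 cells, run externally. Inhibition of control agonist response (dopamine 30 nM) measured with compound at 10^-6 M.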

[12] = biological target: 5-hydroxytryptamine receptor 2A (Homo sapiens, UniProt P28223); assay: Antagonist activity at human 5-HT2A receptor expressed in HEK293 cells assessed as inhibition of serotonin-induced inositol-1-phosphate accumulation at 1 uM after 30 mins by HTRF assay; format: functional, cell-based
Method in brief: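 Cellular functional antagonist assay in HEK293 cells stably expressing human 5-HT2A receptor, run externally. Inhibition of control agonist response (serotonin 100 nM) measured with compound at 10^-6 M.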

[13] = Drug metabolism in mouse liver microsomes assessed as retention time of N-dealkylated metabolite at 20 uM at pH 7.4 incubated for 15 mins by UPLC/MS analysis in presence of NADPH; format: ADME; details: pH 7.4, 0.25 h; method in brief: as §1
[14] = system: Mus musculus; assay: Toxicity in Swiss albino mouse assessed as effect on spontaneous locomotor activity at 1.25 mg/kg, ip dosed 60 mins before test measured after 2 to 6 mins; format: organism-based; details: in vivo

Sodium-dependent serotonin transporter (Rattus norvegicus), sequence (P31652 whole entry): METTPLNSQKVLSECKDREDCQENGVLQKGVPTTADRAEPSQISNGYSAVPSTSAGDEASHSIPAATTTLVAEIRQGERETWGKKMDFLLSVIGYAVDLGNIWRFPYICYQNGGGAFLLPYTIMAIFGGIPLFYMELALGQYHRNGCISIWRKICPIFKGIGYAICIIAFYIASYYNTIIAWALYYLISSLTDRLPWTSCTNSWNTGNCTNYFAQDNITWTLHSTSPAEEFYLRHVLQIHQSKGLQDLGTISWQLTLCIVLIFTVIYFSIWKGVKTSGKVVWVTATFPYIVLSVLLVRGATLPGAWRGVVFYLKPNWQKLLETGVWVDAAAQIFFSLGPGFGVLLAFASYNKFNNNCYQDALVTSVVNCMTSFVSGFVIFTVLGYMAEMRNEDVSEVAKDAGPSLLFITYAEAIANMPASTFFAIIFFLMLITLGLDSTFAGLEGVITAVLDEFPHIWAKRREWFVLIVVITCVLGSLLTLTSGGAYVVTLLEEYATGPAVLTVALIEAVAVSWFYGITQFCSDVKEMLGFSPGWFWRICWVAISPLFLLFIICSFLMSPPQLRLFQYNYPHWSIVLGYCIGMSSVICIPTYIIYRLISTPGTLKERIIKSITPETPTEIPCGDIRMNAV
Histamine H1 receptor (Homo sapiens), sequence (P35367 whole entry): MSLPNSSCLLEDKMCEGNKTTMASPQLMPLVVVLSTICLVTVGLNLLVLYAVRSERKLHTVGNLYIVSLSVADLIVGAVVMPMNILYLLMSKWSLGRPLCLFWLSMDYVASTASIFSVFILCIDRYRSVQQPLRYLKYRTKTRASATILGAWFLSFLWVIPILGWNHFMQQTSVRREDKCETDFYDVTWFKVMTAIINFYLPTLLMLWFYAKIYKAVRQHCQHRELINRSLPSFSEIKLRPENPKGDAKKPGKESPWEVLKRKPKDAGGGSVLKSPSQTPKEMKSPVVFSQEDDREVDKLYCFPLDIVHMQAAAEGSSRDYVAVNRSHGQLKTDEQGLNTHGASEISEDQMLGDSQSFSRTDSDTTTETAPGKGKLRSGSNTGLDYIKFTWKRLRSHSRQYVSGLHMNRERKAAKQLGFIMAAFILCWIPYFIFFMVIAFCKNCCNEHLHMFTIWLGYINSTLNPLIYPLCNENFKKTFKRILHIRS
5-hydroxytryptamine receptor 7, sequence (P34969 whole entry): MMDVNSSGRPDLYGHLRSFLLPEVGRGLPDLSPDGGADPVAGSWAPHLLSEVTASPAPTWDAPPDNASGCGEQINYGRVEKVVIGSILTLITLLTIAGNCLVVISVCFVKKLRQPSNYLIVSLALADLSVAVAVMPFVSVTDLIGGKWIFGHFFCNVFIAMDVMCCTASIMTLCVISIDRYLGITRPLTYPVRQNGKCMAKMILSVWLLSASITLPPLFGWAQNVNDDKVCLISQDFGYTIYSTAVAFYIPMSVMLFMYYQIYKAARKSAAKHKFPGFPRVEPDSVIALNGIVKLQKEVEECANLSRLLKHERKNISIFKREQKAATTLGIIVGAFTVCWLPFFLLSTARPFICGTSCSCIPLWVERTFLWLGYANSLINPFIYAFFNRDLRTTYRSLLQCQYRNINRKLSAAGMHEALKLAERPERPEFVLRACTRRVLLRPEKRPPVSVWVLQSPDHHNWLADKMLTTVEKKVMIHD
T1 sequence (P14416 whole entry): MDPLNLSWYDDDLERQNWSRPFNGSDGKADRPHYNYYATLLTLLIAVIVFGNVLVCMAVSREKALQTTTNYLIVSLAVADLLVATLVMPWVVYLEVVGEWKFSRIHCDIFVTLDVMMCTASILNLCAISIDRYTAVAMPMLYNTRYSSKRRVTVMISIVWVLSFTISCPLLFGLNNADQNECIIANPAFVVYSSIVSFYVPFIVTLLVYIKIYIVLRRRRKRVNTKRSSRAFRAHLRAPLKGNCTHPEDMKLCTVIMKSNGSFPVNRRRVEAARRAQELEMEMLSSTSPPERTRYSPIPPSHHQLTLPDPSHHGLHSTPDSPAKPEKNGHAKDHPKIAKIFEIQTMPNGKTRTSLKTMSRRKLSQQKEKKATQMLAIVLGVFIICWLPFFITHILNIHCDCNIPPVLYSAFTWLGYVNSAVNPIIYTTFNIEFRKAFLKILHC
5-hydroxytryptamine receptor 2A, sequence (P28223 whole entry): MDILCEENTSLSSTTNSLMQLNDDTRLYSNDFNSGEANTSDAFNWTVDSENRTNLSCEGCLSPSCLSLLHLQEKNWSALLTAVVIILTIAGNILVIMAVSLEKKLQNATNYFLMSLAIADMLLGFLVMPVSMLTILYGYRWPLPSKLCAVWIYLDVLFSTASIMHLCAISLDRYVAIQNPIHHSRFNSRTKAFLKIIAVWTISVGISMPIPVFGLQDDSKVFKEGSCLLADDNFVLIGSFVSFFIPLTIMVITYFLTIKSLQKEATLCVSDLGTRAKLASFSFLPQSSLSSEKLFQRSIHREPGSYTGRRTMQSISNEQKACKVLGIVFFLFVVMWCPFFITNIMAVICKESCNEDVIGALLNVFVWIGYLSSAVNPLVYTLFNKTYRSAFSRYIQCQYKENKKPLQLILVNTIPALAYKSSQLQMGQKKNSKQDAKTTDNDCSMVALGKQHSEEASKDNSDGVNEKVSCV

Row | SMILES | Retention_time [1] [min] | Ki [2] [µM] | Kb [3] [µM] | Retention_time [4] [min] | inhibition [5] [%] | inhibition [6] [%] | inhibition [7] [%] | inhibition [8] [%] | minimal effective dose [9] [mg/kg] | Activity [10] | inhibition [11] [%] | inhibition [12] [%] | Retention_time [13] [min] | Activity [14]
1 | CN(C1CCN(CCOc2ccccc2C(C)(C)C)CC1)S(=O)(=O)c1cnn(C)c1 | 4.09 | 0.28 | 0.082 | 5.22 | < 20 | < 17 | < 17 | < 64 | – | – | – | – | – | –
2 | Cn1cc(S(=O)(=O)N(CC2CC2)C2CCN(CCOc3ccccc3-c3ccccc3)CC2)cn1 | – | 0.016 | 0.079 | 5.46 | < 20 | < 17 | < 17 | < 64 | 1.25 | inactive | 94 | 94 | 4.59 | Non-toxic
3 | CN(C1CCN(CCOc2ccccc2-c2ccccc2)CC1)S(=O)(=O)c1cnn(C)c1 | – | 0.035 | 0.041 | 4.88 | < 20 | < 17 | < 17 | < 64 | – | – | 93 | 85 | 4.64 | –
4 | Cn1cc(S(=O)(=O)N(CC2CC2)C2CCN(CCOc3ccccc3C(C)(C)C)CC2)cn1 | 4.72 | 0.23 | 0.064 | 5.74 | < 20 | < 17 | < 17 | < 64 | 1.25 | inactive | – | – | – | Non-toxic
